# Assay results: ChEMBL document CHEMBL4138271, “Crystal Structures and Human Leukemia Cell Apoptosis Inducible Activities of Parthenolide Analogues Isolated from Piptocoma rufescens” (J Nat Prod, 2018)
# The source made the active and inactive calls. No cut-off for these calls is given here.
# Assays:
# MOLM-13 [1] = experiment: Induction of apoptosis in human MOLM13 cells assessed as early apoptotic cells at 12 uM after 24 hrs by Annexin-V FITC/7-AAD staining based flow cytometric method (reference value: 11.8%); assay type: functional
# MOLM-13 [2] = experiment: Induction of apoptosis in human MOLM13 cells assessed as caspase-3 activation at 10 uM after 72 hrs by immunoblotting analysis; assay type: functional, cell-based
# Outline: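 MOLM-13 cells treated 72 h with test compounds at 10 μM or PKC412 at 10 nM. Cells washed in ice-cold PBS, lysed at 10^8 cells/mL in NP-40 hypertonic buffer (pH 7.5) with protease/phosphatase inhibitors, then run on SDS-PAGE and PVDF. Blots probed 12 h with rabbit monoclonal cleaved caspase-3 (Asp175), β-actin as loading control. Representative of three independent experiments.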
# EOL1 [3] = experiment: Induction of apoptosis in human EOL-1 cells assessed as necrotic cells at 12 uM after 24 hrs by Annexin-V FITC/7-AAD staining based flow cytometric method (reference value: 0.032%); assay type: functional
# [4] = molecular target: Transcription factor p65 (Homo sapiens) (UniProt Q04206); experiment: Inhibition of NFkappaB p65 in human MOLM13 cells at 10 uM after 72 hrs by immunoblotting method; assay type: cell-based
# Chain of Transcription factor p65 (Homo sapiens) (Q04206 whole entry): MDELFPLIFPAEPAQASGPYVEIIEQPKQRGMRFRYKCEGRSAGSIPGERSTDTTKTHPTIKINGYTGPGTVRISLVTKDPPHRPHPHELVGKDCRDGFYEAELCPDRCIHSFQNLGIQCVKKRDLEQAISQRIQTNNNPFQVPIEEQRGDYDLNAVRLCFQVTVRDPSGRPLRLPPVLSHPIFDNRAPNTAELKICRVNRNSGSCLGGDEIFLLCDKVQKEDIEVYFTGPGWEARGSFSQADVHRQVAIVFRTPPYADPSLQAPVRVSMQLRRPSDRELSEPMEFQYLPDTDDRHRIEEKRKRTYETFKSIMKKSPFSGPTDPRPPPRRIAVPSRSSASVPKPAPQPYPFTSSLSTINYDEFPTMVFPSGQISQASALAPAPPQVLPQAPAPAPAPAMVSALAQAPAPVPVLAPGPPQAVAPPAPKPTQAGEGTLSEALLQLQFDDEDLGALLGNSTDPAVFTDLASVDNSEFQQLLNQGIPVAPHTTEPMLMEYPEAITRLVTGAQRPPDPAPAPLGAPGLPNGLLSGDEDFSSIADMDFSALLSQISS
# Outline: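 MOLM-13 or EOL-1 cells treated 72 h at 10 μM. Cells washed in ice-cold PBS and lysed in hypertonic NP-40 buffer (10 mM HEPES pH 7.5, 0.5 M NaCl) with protease/phosphatase inhibitors. Protein measured by BCA; SDS-PAGE onto PVDF. Probed 12 h with rabbit monoclonal NF-κB-p65 antibody, goat β-actin as loading control, then chemiluminescence. Blots representative of three independent experiments.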
# EOL1 [5] = experiment: Induction of apoptosis in human EOL-1 cells assessed as live cells at 6 uM after 24 hrs by Annexin-V FITC/7-AAD staining based flow cytometric method (reference value: 97.5%); assay type: functional
# EOL1 [6] = experiment: Induction of apoptosis in human EOL-1 cells assessed as early apoptotic cells at 6 uM after 24 hrs by Annexin-V FITC/7-AAD staining based flow cytometric method (reference value: 1.94%); assay type: functional
# MOLM-13 [7] = experiment: Induction of apoptosis in human MOLM13 cells assessed as live cells at 3 uM after 24 hrs by Annexin-V FITC/7-AAD staining based flow cytometric method (reference value: 86.8%); assay type: functional
# EOL1 [8] = experiment: Induction of apoptosis in human EOL-1 cells assessed as late apoptotic cells at 6 uM after 24 hrs by Annexin-V FITC/7-AAD staining based flow cytometric method (reference value: 0.535%); assay type: functional
# MOLM-13 [9] = experiment: Induction of apoptosis in human MOLM13 cells assessed as late apoptotic cells at 6 uM after 24 hrs by Annexin-V FITC/7-AAD staining based flow cytometric method (reference value: 1.43%); assay type: functional
# EOL1 [10] = experiment: Cytotoxicity against human EOL-1 cells after 72 hrs by MTS assay; assay type: functional, cell-based; details: EOL1, 72 h
# MOLM-13 [11] = experiment: Induction of apoptosis in human MOLM13 cells assessed as live cells at 12 uM after 24 hrs by Annexin-V FITC/7-AAD staining based flow cytometric method (reference value: 86.8%); assay type: functional
# MOLM-13 [12] = experiment: Induction of apoptosis in human MOLM13 cells assessed as early apoptotic cells at 3 uM after 24 hrs by Annexin-V FITC/7-AAD staining based flow cytometric method (reference value: 11.8%); assay type: functional
# MOLM-13 [13] = experiment: Induction of apoptosis in human MOLM13 cells assessed as live cells at 6 uM after 24 hrs by Annexin-V FITC/7-AAD staining based flow cytometric method (reference value: 86.8%); assay type: functional
# MOLM-13 [14] = experiment: Cytotoxicity against human MOLM13 cells after 72 hrs by MTS assay; assay type: functional, cell-based; details: MOLM-13, 72 h
# MOLM-13 [15] = experiment: Induction of apoptosis in human MOLM13 cells assessed as necrotic cells at 12 uM after 24 hrs by Annexin-V FITC/7-AAD staining based flow cytometric method (reference value: 0%); assay type: functional
# MOLM-13 [16] = experiment: Induction of apoptosis in human MOLM13 cells assessed as late apoptotic cells at 3 uM after 24 hrs by Annexin-V FITC/7-AAD staining based flow cytometric method (reference value: 1.43%); assay type: functional
# EOL1 [17] = experiment: Synergistic antileukemic activity against human EOL-1 cells assessed as concentration required for <= 75% cell survival after 72 hrs in presence of midostaurin by CellTiter 96 AQueous One solution cell proliferation assay; assay type: functional
# EOL1 [18] = experiment: Induction of apoptosis in human EOL-1 cells assessed as late apoptotic cells at 3 uM after 24 hrs by Annexin-V FITC/7-AAD staining based flow cytometric method (reference value: 0.535%); assay type: functional
# HT-29 = experiment: Cytotoxicity against human HT-29 cells after 72 hrs by MTS assay; assay type: functional, cell-based; details: HT-29, 72 h
# EOL1 [19] = experiment: Induction of apoptosis in human EOL-1 cells assessed as early apoptotic cells at 12 uM after 24 hrs by Annexin-V FITC/7-AAD staining based flow cytometric method (reference value: 1.94%); assay type: functional
# EOL1 [20] = experiment: Induction of apoptosis in human EOL-1 cells assessed as necrotic cells at 6 uM after 24 hrs by Annexin-V FITC/7-AAD staining based flow cytometric method (reference value: 0.032%); assay type: functional
# MOLM-13 [21] = experiment: Induction of apoptosis in human MOLM13 cells assessed as necrotic cells at 3 uM after 24 hrs by Annexin-V FITC/7-AAD staining based flow cytometric method (reference value: 0%); assay type: functional
# MOLM-13 [22] = experiment: Induction of apoptosis in human MOLM13 cells assessed as late apoptotic cells at 12 uM after 24 hrs by Annexin-V FITC/7-AAD staining based flow cytometric method (reference value: 1.43%); assay type: functional
# EOL1 [23] = experiment: Induction of apoptosis in human EOL-1 cells assessed as caspase-3 activation at 10 uM after 72 hrs by immunoblotting analysis; assay type: functional, cell-based
# Outline: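 EOL-1 cells (RPMI 1640, 10% FBS, 37 °C, 5% CO2) exposed 72 h; compounds at 10 μM, PKC412 at 10 nM. Harvested, PBS-washed, lysed in hypertonic NP-40 buffer with protease/phosphatase inhibitors; SDS-PAGE, PVDF transfer, rabbit monoclonal cleaved caspase-3 (Asp175) antibody 12 h, secondary 1 h, chemiluminescent detection; β-actin loading control. Representative blots of three independent experiments.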
# MOLM-13 [24] = experiment: Synergistic antileukemic activity against human MOLM13 cells assessed as concentration required for <= 75% cell survival after 72 hrs in presence of midostaurin by CellTiter 96 AQueous One solution cell proliferation assay; assay type: functional
# MOLM-13 [25] = experiment: Induction of apoptosis in human MOLM13 cells assessed as necrotic cells at 6 uM after 24 hrs by Annexin-V FITC/7-AAD staining based flow cytometric method (reference value: 0%); assay type: functional
# EOL1 [26] = experiment: Induction of apoptosis in human EOL-1 cells assessed as early apoptotic cells at 3 uM after 24 hrs by Annexin-V FITC/7-AAD staining based flow cytometric method (reference value: 1.94%); assay type: functional
# EOL1 [27] = experiment: Induction of apoptosis in human EOL-1 cells assessed as live cells at 3 uM after 24 hrs by Annexin-V FITC/7-AAD staining based flow cytometric method (reference value: 97.5%); assay type: functional
# EOL1 [28] = experiment: Induction of apoptosis in human EOL-1 cells assessed as live cells at 12 uM after 24 hrs by Annexin-V FITC/7-AAD staining based flow cytometric method (reference value: 97.5%); assay type: functional
# MOLM-13 [29] = experiment: Induction of apoptosis in human MOLM13 cells assessed as early apoptotic cells at 6 uM after 24 hrs by Annexin-V FITC/7-AAD staining based flow cytometric method (reference value: 11.8%); assay type: functional
# EOL1 [30] = experiment: Induction of apoptosis in human EOL-1 cells assessed as late apoptotic cells at 12 uM after 24 hrs by Annexin-V FITC/7-AAD staining based flow cytometric method (reference value: 0.535%); assay type: functional
# EOL1 [31] = experiment: Induction of apoptosis in human EOL-1 cells assessed as necrotic cells at 3 uM after 24 hrs by Annexin-V FITC/7-AAD staining based flow cytometric method (reference value: 0.032%); assay type: functional
compound,measurement,setting,value
C=C1C(=O)O[C@@H]2C[C@@H](C)CCC(=O)[C@](C)(OC(C)=O)C[C@H](OC(=O)/C(C)=C\C)[C@@H]12,Activity,MOLM-13 [1],6.8%
same,Activity,MOLM-13 [2],Active
same,Activity,EOL1 [3],0.497%
same,inhibition,[4],Active
same,Activity,EOL1 [5],97.7%
same,Activity,EOL1 [6],1.66%
same,Activity,MOLM-13 [7],94.7%
same,Activity,EOL1 [8],0.545%
same,Activity,MOLM-13 [9],1.19%
same,IC50,EOL1 [10],8 µM
same,Activity,MOLM-13 [11],36.6%
same,Activity,MOLM-13 [12],4.46%
same,Activity,MOLM-13 [13],93.6%
same,IC50,MOLM-13 [14],10 µM
same,Activity,MOLM-13 [15],16.9%
same,Activity,MOLM-13 [16],0.817%
same,Activity,EOL1 [17],2.5 µM
same,Activity,EOL1 [18],0.417%
same,IC50,HT-29,3 µM
same,Activity,EOL1 [19],1.4%
same,Activity,EOL1 [20],0.096%
same,Activity,MOLM-13 [21],0.056%
same,Activity,MOLM-13 [22],39.7%
same,Activity,EOL1 [23],Active
same,Activity,MOLM-13 [24],4.9 µM
same,Activity,MOLM-13 [25],0.314%
same,Activity,EOL1 [26],1.64%
same,Activity,EOL1 [27],97.9%
same,Activity,EOL1 [28],93.4%
same,Activity,MOLM-13 [29],4.87%
same,Activity,EOL1 [30],4.7%
same,Activity,EOL1 [31],0.043%
